Screens deposited in PubChem by several laboratories.
SUMO HTRF inh: inhibitors of human SUMOylation (UBC9); P63279; HTRF SUMOylation assay, SAE1/SAE2 + UBC9, in vitro; inhibition, % at 35 µM; hit rate 0.36% among 290,000; AID 2006; in the data active = inhibition above about 50%, passing the limit was not always enough; inconclusive = no clear call, values can overlap the other calls
Target sequence (P63279 whole entry, looked up): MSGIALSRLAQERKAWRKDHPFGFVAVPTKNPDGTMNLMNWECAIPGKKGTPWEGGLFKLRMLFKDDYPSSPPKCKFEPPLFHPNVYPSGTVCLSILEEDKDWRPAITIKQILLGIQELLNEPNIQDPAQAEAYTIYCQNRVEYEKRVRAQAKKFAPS
CTSL1 counter: cathepsin L1 inhibition, PFM18AAP counter-screen. recombinant F. hepatica cathepsin L1, Z-Leu-Arg-MCA fluorescence. AID 1906. inhibition, % at 5.96 µM. hit rate 0.49% among 300,000;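 active = inhibition above the mean of all tested compounds plus 3 SD, set per screening campaign, cut at about 17% in these data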
T cell HTS: modulates CD8 T cell binding to vesicles | 2C CD8+ T cell-vesicle binding, flow cytometry; hits give low values | response (vesicle binding), % at 7 µM | hit rate 0.068% among 330,000 | AID 2052;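 active = response, share of CD8 T cells binding vesicles, and their 90th percentile fluorescence all below set limits, cut at about 80% in these data, passing the limit was not always enough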;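 note: values below 100% mean blocked vesicle binding to the CD8+ T cells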
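Material: 2C TCR transgenic mouse naive CD8+ T cells, MACS-purified. Also added: QL9-charged Drosophila Ld/ICAM-1/B7-1 vesicles. Timing: binding 1.5 h at 37 °C. Measured by: high-throughput flow cytometry with anti-B7-1 and anti-CD8 staining. Read-out: percent CD8+ FL2 mean versus row control. Controls: Unloaded micro-vesicles (low), QL9 vesicles with 0.7% DMSO (high).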
p-CIP stab down: compounds decreasing mouse p/CIP protein stability. F442A p/CIP-EGFP cells, EGFP fluorescence, 16 h. decrease of EGFP signal, % at 10 µM. hit rate 0.01% among 290,000;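 active = EGFP signal decrease of at least 30% at 10 µM or well 3 SD below plate mean, unless failing retest; inactive = the rest, including hits failing retest or dose response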
VIM-2 inhibitor: inhibitors of Pseudomonas aeruginosa VIM-2 metallo-beta-lactamase; purified VIM-2, nitrocefin hydrolysis, epi-absorbance fluorescence; inhibition, % at 5.6 µM; hit rate 0.89% among 290,000;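 active = inhibition above the mean of all tested compounds plus 3 SD, cutoff set per screening run, cut at about 7.5% in these data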;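 note: red hydrolysis product quenches plate fluorescence so inhibitors raise well fluorescence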
IMP-1 inhibitor: blocks Pseudomonas aeruginosa IMP-1 metallo-beta-lactamase. purified IMP-1, nitrocefin hydrolysis, epi-absorbance fluorescence. AID 1556. inhibition, % at 5.6 µM. hit rate 0.45% among 290,000;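 active = inhibition above the mean plus 3 SD of all compounds in the same screening run, cut at about 4.5% in these data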
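System – purified recombinant IMP-1 beta-lactamase · Input – IMP-1 dispensed at 0.2 nM · Timing – 15 min preincubation plus 25 min reaction at 25 °C · Signal – Epi-absorbance fluorescence, 480 nm excitation, 530 nm emission · Measure – percent IMP-1 inhibition derived from blank-referenced optical density · Controls – Enzyme-plus-DMSO low control, enzyme-free DMSO high control · Replication – singlicate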
Numbers stand for hits; – = inactive; ? = inconclusive; · = no result given. Sampled rows, rich in hits. Any-hit rate of the full collection: about 1.9%.

SMILES	SUMO HTRF inh	CTSL1 counter	T cell HTS	p-CIP stab down	VIM-2 inhibitor	IMP-1 inhibitor
O=S(=O)(Nc1ccc(O)c2ccccc12)c1ccc(Br)cc1	86.0	–	–	–	–	–
CCC1CCCCN1CCCNC(=O)COc1cc(=O)n(C)c2ccccc12 (stereo not given)	–	–	–	–	–	–
CC1=CCC(C(=O)O)(C(=O)N/N=C/c2cccs2)C(c2ccc(F)cc2)C1 (stereo not given)	–	–	–	–	–	–
CCCCc1nc2cc(C(=O)NC(C)c3cnn(C)c3)ccc2o1 (stereo not given)	–	–	–	–	–	25.1
O=C(Nc1scc(-c2cccs2)c1C(=O)O)c1cccs1	–	–	–	–	–	15
CCCCN(C(=O)CC1CCCC1)c1c(N)n(CCCC)c(=O)[nH]c1=O	·	·	–	·	·	·
CN1C(=O)C(O)(CC(=O)/C=C/C=C/c2ccccc2)c2ccccc21 (stereo not given)	–	32.5	–	–	–	–
O=C(CN1C(=O)S/C(=C\c2ccc(-c3cc(C(=O)O)ccc3Cl)o2)C1=O)Nc1ccc2c(c1)OCO2	84	·	–	–	–	17
COC(=O)c1c(NC(=O)COC(=O)c2ccc(Cl)nc2)sc(C)c1C	·	–	48.6	·	·	·
CCC(C)[C@H](NC(=O)[C@@H]1CSC2c3ccccc3C(=O)N21)C(=O)NCc1ccco1 (stereo not given in full)	–	80.6	–	–	–	–
CC(C)C(NC(=O)C1CCCCC1)C(=O)NCCc1ccccc1 (stereo not given)	–	–	–	–	–	–
COC(=O)c1ccc(NC(=S)NNC(=O)c2ccccc2)cc1	–	–	–	–	–	–
S=C(Nc1cccnc1)Nc1cccc2cnccc12	97.2	–	–	52.4	–	–
Cc1nc2c(-c3ccccc3)c(C)nn2c(C)c1CCC(=O)NCc1ccco1	–	–	–	–	–	–
CCOc1ccc(-c2n[nH]c(=S)n2Cc2ccccc2)cc1	–	–	–	–	–	–
CN1CCN(c2nc(-c3ccccn3)nc3ccccc23)CC1	–	–	–	–	–	–
N#CC1=C(N)C(C#N)(C#N)[C@H](c2ccoc2)[C@H]2CN(Cc3ccccc3)CC=C12	62.1	–	–	–	–	–
COc1ccc(OC)c(NC(=O)c2cc3ccccc3o2)c1	–	–	–	–	–	–
COc1ccccc1NC(=S)Nc1cccc2cnccc12	51.2	–	–	–	–	–
CCCCOC(=O)c1ccc(NC(=O)COC(=O)c2ccc3ncsc3c2)cc1	·	·	–	·	·	·
CCCc1nc2oc3c(NCCCN(C)C)ncnc3c2c2c1CCCC2	–	–	–	–	12.1	–
CN(C)CCCNc1c2ccccc2nc2ccccc12	–	–	–	–	12.1	–
CC[N+](CC)(CC)CC(=O)Nc1c(C)cccc1C	·	21	–	·	·	·
COc1ccc(C(=O)Nc2ccccc2C(=O)NC(C(=O)NCc2ccco2)C(C)C)cc1 (stereo not given)	–	48.4	–	–	–	–
COc1ccc(OCC(=O)NNC(=O)c2ccccc2OCc2c(C)noc2C)cc1	·	–	–	·	·	·
SMILES	SUMO HTRF inh	CTSL1 counter	T cell HTS	p-CIP stab down	VIM-2 inhibitor	IMP-1 inhibitor
COc1cccc(-c2nc(CS(=O)(=O)CC(=O)NCCCN3CC(C)CC(C)C3)c(C)o2)c1 (stereo not given)	–	19	–	–	–	–
[O-][N+]1=c2ccc(Nc3ccccc3)cc2=NC12CCCCC2	79.2	19.5	–	–	–	–
O=C(O)c1cc(NC(=O)c2cccc(N3C(=O)c4ccccc4C3=O)c2)cc(C(=O)O)c1	–	–	–	–	–	–
O=C(CCSc1ccc(Cl)cc1)c1ccco1	–	20	–	–	–	–
O=C(NCc1cccs1)C1CC(=O)N(c2ccc(Cl)cc2)C1 (stereo not given)	–	–	–	–	–	–
COCC(C)NC(=O)CSc1nc2cc(S(=O)(=O)N3CCCCC3)ccc2o1 (stereo not given)	·	·	–	·	·	·
Cc1cc(NC(=O)CSc2nc3cc(C(=O)NCCCOC(C)C)ccc3c(=O)n2Cc2ccco2)no1	50	–	–	–	–	–
O=C(COC(=O)c1ccc([N+](=O)[O-])s1)NCc1ccc(F)cc1	–	79.6	–	–	–	–
COc1ccccc1NC(=O)C1=C(C)NC(SCC(=O)c2ccc(C)cc2)=C(C#N)C1c1ccco1 (stereo not given)	–	·	·	–	–	4.5
Cc1ccc(CCNC(=O)C2CCCN(S(=O)(=O)c3cnc[nH]3)C2)cc1 (stereo not given)	–	–	–	–	–	4.8
COc1cccc(C2C(C(=O)Nc3ccccc3)=C(C)N=c3s/c(=C/c4ccc(OCC(=O)O)cc4)c(=O)n32)c1 (stereo not given)	–	–	–	–	–	–
CCCCc1ccc(NC(=O)CN2NS(=O)(=O)c3ccccc3C2=O)cc1	–	–	–	–	–	5.5
O=C(c1cccc(C(F)(F)F)c1)C1CCCN(C(=O)CCCn2cncn2)C1 (stereo not given)	–	–	–	–	–	–
O=C(COC(=O)c1ccc([N+](=O)[O-])s1)NNC(=O)c1ccccc1	·	·	–	·	·	·
CCN(CC)S(=O)(=O)c1ccc2c3c(cccc13)C(=O)N2	–	–	0.0	–	–	–
OCCNCCNCc1ccc(-c2ccccc2)cc1	–	–	–	–	9.3	–
O=S(=O)(Nc1ccc(O)c2ccccc12)c1cccs1	–	–	–	–	–	–
O=C(Cn1c(=O)cnc2ccccc21)N1CCN(S(=O)(=O)c2cccc([N+](=O)[O-])c2)CC1	·	–	–	·	·	·
CC(On1c(-c2ccccc2)nc2ccc(Cl)cc21)C(=O)O (stereo not given)	–	–	–	–	–	–
CCOC(=O)C1=C(O)/C(=C/c2ccc(-c3ccccc3C(=O)O)o2)SC1=Nc1ccc(OC)cc1	–	·	·	–	11	–
CCOc1ccc(N(CC(=O)NC2CCCCC2)C(=O)CCC(=O)Nc2nc(C)cs2)cc1	–	–	–	–	–	–
Cc1nc2ccccc2c(=O)n1/N=C/c1ccccc1	–	–	–	–	–	–
COc1ccc(CCNC(=O)c2cnc3n(c2=O)CCS3)cc1OC	–	41	–	–	–	–
CC(C)CC1NC(=O)N(CC(=O)Nc2cccc(Br)c2)C1=O (stereo not given)	·	·	–	·	·	·
CC(=O)Nc1ccc(NC(=O)C(C)OC(=O)[C@@H]2CCCN2C(=O)c2cccs2)cc1 (stereo not given in full)	·	·	64.9	·	·	·
CC(C)=NOc1cc(NC(=O)CCl)cc([N+](=O)[O-])c1	–	78.9	–	–	–	–
Cc1cc(C(=O)C(C)OC(=O)C2=NNC(=O)CC2)c(C)n1-c1ccc(OC(F)F)cc1 (stereo not given)	–	–	–	–	–	5.2
COc1ccc(NC(=O)/C(C#N)=C/c2cc(C)n(-c3ccc(N4CCOCC4)c([N+](=O)[O-])c3)c2C)cc1	–	–	–	–	–	–
COc1ccc(C(=O)NC2CC2)cc1OC1CCN(Cc2ccc(F)cc2F)CC1	–	–	–	–	–	–
